ChEMBL document CHEMBL4007408, “Identification of Novel Triazole-Based Nicotinamide Phosphoribosyltransferase (NAMPT) Inhibitors Endowed with Antiproliferative and Antiinflammatory Activity” (J Med Chem, 2017)
Activity calls are given as the source filed them. The calls are words filed in the database; no cut-off is given here.

Assays:
SH-SY5Y = test: Cytotoxicity against human SH-SY5Y cells assessed as reduction in cell viability after 56 hrs by MTT assay; assay type: functional, cell-based
[1] = target: Nicotinamide phosphoribosyltransferase (Mus musculus, UniProt Q99KQ4); test: Inhibition of recombinant mouse NAMPT expressed in bacterial expression system using nicotinamide as substrate after 1 hr by fluorescence based NMNAT-3 enzyme coupled assay
Liver [2] = test: Drug metabolism in human liver microsomes assessed as pyridine N-oxidation by measuring 7-(4-(pyridin-3-yl)-1H-1,2,3-triazol-1-yl)heptanoic acid formation after 60 mins in presence of NADPH-regenerating system by LC-UV analysis; assay type: ADME, microsome
Procedure, shortened: (§1)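 Metabolites were characterized by LC-ESI-MSn on supernatants of 60 min, 37 °C incubations. Each used 50 μM substrate with rat or human liver microsomes (1.0 mg/ml protein) in 50 mM Tris-HCl pH 7.4 with 3.3 mM MgCl2, 1% acetonitrile and an NADPH-regenerating system. Reactions were quenched with cold acetonitrile and centrifuged.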

Liver [3] = test: Drug metabolism in human liver microsomes assessed as pyridine N-oxidation by measuring biphenyl-2-carboxamide formation after 60 mins in presence of NADPH-regenerating system by LC-UV analysis; assay type: ADME, microsome; details: 1 h; procedure, shortened: as §1
Liver [4] = test: Drug metabolism in Wistar Han rat liver microsomes assessed as pyridine N-oxidation by measuring 7-(4-(pyridin-3-yl)-1H-1,2,3-triazol-1-yl)heptanoic acid formation after 60 mins in presence of NADPH-regenerating system by LC-UV analysis; assay type: ADME, microsome; procedure, shortened: as §1
Liver [5] = test: Drug metabolism in Wistar Han rat liver microsomes assessed as pyridine N-oxidation by measuring biphenyl-2-carboxamide formation after 60 mins in presence of NADPH-regenerating system by LC-UV analysis; assay type: ADME, microsome; details: 1 h; procedure, shortened: as §1
Mus musculus [6] = test: In vivo inhibition of NAMPT in DNBS-induced BALB/c mouse colitis model assessed as reduction in loss of body weight at 20 mg/kg, ip bid administered for 3 days post DNBS challenge; assay type: functional, organism-based
Mus musculus [7] = test: In vivo inhibition of NAMPT in DNBS-induced BALB/c mouse colitis model assessed as reduction in mucosal congestion at 20 mg/kg, ip bid administered for 3 days post DNBS challenge; assay type: functional, organism-based
Mus musculus [8] = test: In vivo inhibition of NAMPT in DNBS-induced BALB/c mouse colitis model assessed as reduction in erosion at 20 mg/kg, ip bid administered for 3 days post DNBS challenge; assay type: functional, organism-based
Mus musculus [9] = test: In vivo inhibition of NAMPT in DNBS-induced BALB/c mouse colitis model assessed as reduction in hemorrhagic ulcerations at 20 mg/kg, ip bid administered for 3 days post DNBS challenge; assay type: functional, organism-based
Mus musculus [10] = test: In vivo inhibition of NAMPT in DNBS-induced BALB/c mouse colitis model assessed as reduction in neutrophil infiltration by measuring myeloperoxidase levels at 20 mg/kg, ip bid administered for 3 days post DNBS challenge by ELISA; assay type: functional, organism-based
Liver [11] = test: Drug level in human liver microsomes treated with N-(biphenyl-2-yl)-8-(4-(pyridin-3-yl)-1H-1,2,3-triazol-1-yl)octanamide after 60 mins by LC-ESI-MS analysis; assay type: ADME, microsome
Liver [12] = test: Drug level in Wistar Han rat liver microsomes treated with N-(biphenyl-2-yl)-8-(4-(pyridin-3-yl)-1H-1,2,3-triazol-1-yl)octanamide after 60 mins by LC-ESI-MS analysis; assay type: ADME, microsome
Liver [13] = test: Drug level in human liver microsomes treated with N-(7-(4-(Pyridin-3-yl)-1H-1,2,3-triazol-1-yl)heptyl)-[1,1'-biphenyl]-2-carboxamide after 60 mins in presence of NADPH-regenerating system by LC-UV analysis; assay type: ADME, microsome
Procedure, shortened: (§2)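 Substrate at 50 μM final, with rat or human liver microsomes at 1.0 mg/ml protein, in 50 mM Tris-HCl pH 7.4. Mix held 3.3 mM MgCl2, 1% acetonitrile and an NADPH-regenerating system (1.3 mM β-NADP, 3.3 mM glucose 6-phosphate, 0.4 U/ml G6PDH). Shaken 60 min at 37 °C, stopped with ice-cold acetonitrile. LC-UV gave % residual substrate versus a no-microsome control, mean of two replicates.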

Liver [14] = test: Drug level in Wistar Han rat liver microsomes treated with N-(7-(4-(Pyridin-3-yl)-1H-1,2,3-triazol-1-yl)heptyl)-[1,1'-biphenyl]-2-carboxamide after 60 mins in presence of NADPH-regenerating system by LC-UV analysis; assay type: ADME, microsome; procedure, shortened: as §2
[15] = Homo sapiens, SH-SY5Y, 56 h, read-out: EC50

Chain of Nicotinamide phosphoribosyltransferase (Q99KQ4 whole entry): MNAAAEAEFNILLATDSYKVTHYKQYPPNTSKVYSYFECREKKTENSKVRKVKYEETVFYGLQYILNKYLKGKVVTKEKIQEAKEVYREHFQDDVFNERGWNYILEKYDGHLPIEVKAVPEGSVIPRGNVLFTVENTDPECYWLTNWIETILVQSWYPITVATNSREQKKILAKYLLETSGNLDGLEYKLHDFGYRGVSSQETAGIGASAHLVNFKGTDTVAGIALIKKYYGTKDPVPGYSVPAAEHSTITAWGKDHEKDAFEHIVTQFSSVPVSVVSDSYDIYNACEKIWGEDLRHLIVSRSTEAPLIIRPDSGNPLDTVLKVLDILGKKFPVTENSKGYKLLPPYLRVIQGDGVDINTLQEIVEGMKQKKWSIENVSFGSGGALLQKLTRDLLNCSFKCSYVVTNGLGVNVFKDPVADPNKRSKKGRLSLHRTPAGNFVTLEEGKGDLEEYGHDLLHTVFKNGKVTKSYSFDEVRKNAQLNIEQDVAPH

Row | Structure (SMILES) | EC50 (SH-SY5Y; [15]) [nM] | further results
1 | O=C(Nc1ccccc1-c1ccccc1)OCCCCCCCCn1cc(-c2cccnc2)nn1 | 255 | 
2 | O=C(Nc1ccccc1-c1ccccc1)OCCCCCCCn1cc(-c2cccnc2)nn1 | 36 | 
3 | c1ccc(-c2ccccc2CNCCCCCCCn2cc(-c3cccnc3)nn2)cc1 | 237 | 
4 | O=S(=O)(NCCCCCCCn1cc(-c2cccnc2)nn1)c1ccccc1-c1ccccc1 | 99.2 | 
5 | O=C(NCCCCCCCCn1cc(-c2cccnc2)nn1)c1ccccc1-c1ccccc1 | 194 | 
6 | c1ccc(-c2ccccc2-c2cn(CCCCCCn3cc(-c4cccnc4)nn3)nn2)cc1 | 36.6 | 
7 | O=C(NCCCCCCCn1cc(-c2ccc[n+]([O-])c2)nn1)c1ccccc1-c1ccccc1 |  | IC50 [1]: Not Active; EC50 (SH-SY5Y; sh-sy5y): Not Active; Drug metabolism (Liver [2]): Metabolite_Detected; Drug metabolism (Liver [3]): Metabolite_Detected; Drug metabolism (Liver [4]): Metabolite_Detected; Drug metabolism (Liver [5]): Metabolite_Detected
8 | O=C(Nc1ccccc1-c1ccccc1)OCCCCCCn1cc(-c2cccnc2)nn1 | 34 | 
9 | O=S(=O)(NCCCCCCCCn1cc(-c2cccnc2)nn1)c1ccccc1Br | 171 | 
10 | C[C@@H]1C[C@H]2[C@@H]3CCC4=CC(=O)C=C[C@]4(C)[C@@]3(F)[C@@H](O)C[C@]2(C)[C@@]1(O)C(=O)CO |  | inhibition (Mus musculus [6]): Active; inhibition (Mus musculus [7]): Active; inhibition (Mus musculus [8]): Active; inhibition (Mus musculus [9]): Active; inhibition (Mus musculus [10]): Active
11 | O=C(O)CCCCCCCn1cc(-c2cccnc2)nn1 |  | Drug metabolism (Liver [11]): Metabolite_Detected; Drug metabolism (Liver [12]): Metabolite_Detected
12 | c1ccc(-c2ccccc2OCCc2ccc(Cn3cc(-c4cccnc4)nn3)cc2)cc1 | 2.4 | IC50 ([1]; read-out: IC50): 15.6 nM
13 | c1ccc(-c2ccccc2-c2cn(CCCCCCCCn3cc(-c4cccnc4)nn3)nn2)cc1 | 74.5 | 
14 | O=C(NCCCCCCCCn1cc(-c2cccnc2)nn1)Nc1ccccc1-c1ccccc1 | 154 | 
15 | c1ccc(-c2ccccc2CNCCCCCCCCn2cc(-c3cccnc3)nn2)cc1 | 205 | 
16 | NC(=O)c1ccccc1-c1ccccc1 |  | Drug metabolism (Liver [13]): Metabolite_Detected; Drug metabolism (Liver [14]): Metabolite_Detected
17 | c1ccc(-c2ccccc2-n2cc(CCCCCCCn3cc(-c4cccnc4)nn3)nn2)cc1 | 55.1 | 
18 | c1ccc(-c2ccccc2OCCCc2ccc(-n3cc(-c4cccnc4)nn3)cc2)cc1 | 71 | 
19 | c1ccc(-c2ccccc2Oc2ccc(CCCn3cc(-c4cccnc4)nn3)cc2)cc1 | > 500 | 
20 | O=S(=O)(NCCCCCCCn1cc(-c2cccnc2)nn1)c1ccccc1Br | 162 | 
21 | c1ccc(-c2ccccc2OCCCCCCCCn2cc(-c3cccnc3)nn2)cc1 | 8.2 | IC50 ([1]; read-out: IC50): 25.4 nM
